NR2E3 ag-1: NR2E3 agonists in two-hybrid cells, primary screen, cell-based, luminescence, CHO-S, Gal4-NCOR/VP16-NR2E3; Photoreceptor-specific nuclear receptor (Homo sapiens), Q9Y5X4; luciferase; inhibition of corepressor binding, % at 3.98 µM; 360,000 compounds, 0.35% hits;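 active = inhibition above the mean of all tested compounds plus 3 SD, cut at about 70% in these data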;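 note: 0% = DMSO with NR2E3 transfected cells and 100% = cells lacking NR2E3 construct; higher means lower luciferase signal from less NR2E3 corepressor binding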
PG9 binder: binders of HIV-1 gp120 antibody PG9, primary screen, biochemical, TR-FRET; AID 624416, 2012; inhibition, % at 6.7 µM; TR-FRET gp120-PG9 antibody binding; 360,000 compounds, 0.43% hits; HIV-1 gp120 / PG9 antibody interaction; in the data active = inhibition above about 8.5%
NR2E3 ag-2: inhibitors of NR2E3-RetCOR corepressor binding, primary screen, NR2E3 agonist project, biochemical, TR-FRET, GST-NR2E3, biotin-RetCOR. AID 2300, 2010. 320,000 compounds, 0.12% hits. Photoreceptor-specific nuclear receptor (Homo sapiens), Q9Y5X4. inhibition of corepressor binding, % at 4.78 µM. 1536-well;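 active = percent inhibition above the cutoff of mean plus 3 SD of all tested compounds, set per screening campaign, cut at about 20% in these data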;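 note: 0% = DMSO wells and 100% = biotin wells as full block of FRET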
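System: GST-NR2E3 and biotin-RetCOR proteins; probe or stimulus: 7 nM biotin-RetCOR; doses: compound at 4.8 µM, single dose; schedule: Compound–protein incubation for 5 h at 4 °C; detection: time-resolved FRET; read-out: percent inhibition; controls: biotin wells as high control, 0.6% DMSO wells as low control; format: 1536-well plates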
NR1D1 modulator: modulators of Rev-erb alpha DNA binding, primary screen, biochemical, FITC-DNA, fluorescence polarization, uHTS; Nuclear receptor subfamily 1 group D member 1 (Homo sapiens), P20393; Rev-erbα–FITC-DNA binding, 90 min; activity, % at 10 µM; 370,000 compounds, 0.79% hits; AID 1259318, 2017;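 active = activity above about 14%, limit read from the data; passing the limit was not always enough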;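 note: 0% = DMSO wells with 35 nM protein and 100% = DMSO wells with 750 nM protein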
Target sequence (P20393 whole entry, looked up): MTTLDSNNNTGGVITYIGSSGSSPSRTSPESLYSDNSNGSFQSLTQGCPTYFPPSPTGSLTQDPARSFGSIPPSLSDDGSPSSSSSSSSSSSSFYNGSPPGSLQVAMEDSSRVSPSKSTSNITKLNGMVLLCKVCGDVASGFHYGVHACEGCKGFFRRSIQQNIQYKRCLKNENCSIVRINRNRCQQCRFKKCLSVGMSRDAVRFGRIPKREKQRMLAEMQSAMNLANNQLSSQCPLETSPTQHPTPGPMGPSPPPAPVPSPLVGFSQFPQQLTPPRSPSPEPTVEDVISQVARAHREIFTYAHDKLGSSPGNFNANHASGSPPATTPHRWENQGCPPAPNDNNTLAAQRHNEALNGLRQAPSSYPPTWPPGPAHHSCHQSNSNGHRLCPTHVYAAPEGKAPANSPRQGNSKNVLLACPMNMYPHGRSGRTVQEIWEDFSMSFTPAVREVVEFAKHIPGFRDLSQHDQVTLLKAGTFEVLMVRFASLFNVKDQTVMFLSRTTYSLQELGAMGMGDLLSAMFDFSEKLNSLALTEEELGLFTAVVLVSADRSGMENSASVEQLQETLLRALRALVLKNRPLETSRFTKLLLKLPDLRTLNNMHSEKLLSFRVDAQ
Rev-erbA confirm: modulators of Rev-erb alpha DNA binding, confirmation, biochemical, FITC-DNA, fluorescence polarization, single point; shares compounds with NR1D1 modulator; 90 min; activation, % at 25 µM; 3,000 compounds, 61% hits;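 active = activation at or above a set limit, or at least 3 SD above the negative control mean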;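 note: 0% = 35 nM protein with DMSO and 100% = 750 nM protein high control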
RORg DNA counter: modulation of RORgamma DNA binding, dose response, counter-screen for Rev-erb alpha modulator project, biochemical, fluorescence polarization, FITC-DNA. shares compounds with NR1D1 modulator. 910 compounds, 8% hits. purified RORgamma protein-FITC-DNA binding. IC50, µM;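 active = Compounds whose fitted half-maximal concentration for disrupting protein-DNA binding is below 10 micromolar; the record names Rev-erb in its text, so the target is in doubt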
An asterisk follows results filed as active; i = inactive; nt = no result given; ! = not confirmed by another sample. Compounds with a hit are over-represented: about 1.4% of the library has one in this group of screens.

SMILES	NR2E3 ag-1	PG9 binder	NR2E3 ag-2	NR1D1 modulator	Rev-erbA confirm	others
CCOC(=O)N1CCC(NC(=O)c2ccc3c(c2)N(Cc2ccc(F)cc2)CCS3)CC1	-49	2	-1	5	nt
Cc1ccc(S(=O)(=O)N2CCN(CCc3ccncc3)CC2)cc1	-19	-1	nt	-3	nt
CC(C)C[C@@H](CN)NC(=O)c1nc[nH]c1C(=O)N[C@@H](Cc1c[nH]c2ccccc12)C(=O)CNC[C@H](C)NC(=O)c1nc[nH]c1C(=O)N[C@@H](CC(=O)O)C(=O)O	-8	-3	nt	-2	nt
Cc1cc2nc(SCC(=O)Nc3nonc3C)c3c(c2cc1C)CCCC3	-13	1	2	103*	81*
O=S(=O)(NCCc1csc(-c2cccnc2)n1)c1cccs1	-38	0	-3	24*	-5
COc1ccc(-n2nc(C(=O)NCC(=O)N3CCN(c4cccc(Cl)c4)CC3)c3ccccc3c2=O)c(OC)c1	8	-1	-1	31*	14
CC(=O)Nc1ccc(-c2ccnc3c2CC(C(=O)Nc2cccc(OC(F)(F)F)c2)O3)cc1 (centres undefined)	9	0	nt	2	nt
O=c1ccc2c(-c3ccccc3)c3ccc(O)cc3oc-2c1	-14	-3	-2	102*	99*	RORg DNA counter=>40
Cc1nc(NCC2CCCO2)c2nnn(Cc3ccccc3Cl)c2n1 (centres undefined)	-2	nt	-3	-1	nt
COc1ccc(CNC(=O)CN(C)Cc2ccc(C(C)(C)C)cc2)cc1	-16	-1	0	25*	-3
CC1(C)Cc2c(sc3nc(-c4cc5ccccc5o4)n(N)c(=O)c23)CO1	-36	0	2	48*	26*
COc1ccc(-c2cc(-c3ccc(OC)cc3)c(C#N)c(SC)n2)cc1	-15	3	2	108*	52*	RORg DNA counter=>40
COc1cccc(C(=O)c2cc3cc(Cl)ccc3[nH]2)c1	-106	1	4	20*	11
CCOC(=O)C1(Cc2ccccc2C(F)(F)F)CCN(C2CCC2)CC1	6	0	1	1	nt
O=C(NCc1ccccc1)C(c1cccc2ccccc12)n1c(=O)c(-c2ccccc2)nc2ccccc21 (centres undefined)	nt	-1	nt	24*	46*	RORg DNA counter=i
NS(=O)(=O)c1ccc(CCNC(=O)CSc2ccc3ccccc3c2)cc1	-7	0	1	2	nt
Nc1ncnc2c1nc(SCCO)n2Cc1ccccc1	-26	2	-2	0	nt
CC(=O)Nc1ccc(CNc2nc3cc(-c4ccccc4C)sc3c(=O)n2C)cc1	-6	0	nt	-5	nt
O=c1c(Cl)c(N2CCN(S(=O)(=O)c3ccc(F)cc3)CC2)cnn1-c1cccc(Cl)c1	-21	0	1	28*	28*
CCCCCCCCCCCCCCCC[n+]1ccccc1	4	-1	nt	25*!	-3
CC(=O)c1cc(NC(=O)c2ccc(C)cc2)c(=O)oc1/C=C/N(C)C	-51	-18	-7	31*	4
N#Cc1cc2c(nc1SCc1ccccc1)CCC2	-15	0	-3	45*	25*
CC1C(=O)Nc2ccccc2N1C(=O)c1ccc(Cl)c(Cl)c1 (centres undefined)	-16	-1	0	2	nt
CC(=O)N1CCN(C(=O)Cn2c(=O)oc3ccccc32)CC1	4	0	-6	0	nt
COc1cccc(CN(C)C(=O)c2cc(COc3c(F)cccc3F)on2)c1	-6	0	-8	-1	nt
SMILES	NR2E3 ag-1	PG9 binder	NR2E3 ag-2	NR1D1 modulator	Rev-erbA confirm	others
Cc1cc([N+](=O)[O-])ccc1NC(=O)c1sc2ncn(CC(=O)N3CCOCC3)c(=O)c2c1C	-10	1	0	0	nt
Cc1cc(C)cc(OCC(=O)NNC(=S)NC(=O)C2CC2)c1	4	0	-2	33*	-2
CCOC(=O)c1cc2sccc2n1CC(=O)OC	-15	-2	1	0	nt
N#Cc1cnc2cc(-c3ccccc3)nn2c1N	-30	-2	0	27*	32*	RORg DNA counter=>40
Cn1nnnc1Sc1ncnc2scc(-c3ccc(F)cc3)c12	37	2	1	-1	nt
CCOC(=O)c1sc2nc(C)nc(Nc3ccc(OC)cc3)c2c1C	-10	2	-2	31*	13
Cc1ccc(F)c(S(=O)(=O)NC(=O)C2(C)CCN2C(=O)COc2ccc(Cl)cc2)c1 (centres undefined)	-9	-1	nt	1	nt
O=c1cc(CN2CCN(c3ccccc3O)CC2)nc2sccn12	17	-1	-3	-5	nt
COc1ccc(Oc2c(Cl)cnn(CC(=O)C(c3ccccc3)c3ccccc3)c2=O)cc1	nt	nt	nt	78*	57*	RORg DNA counter=i
Cc1cc(C(C)c2ccccc2)c(O)c(CN2CCOCC2)c1C (centres undefined)	-29	0	-1	33*	43*	RORg DNA counter=>40
CC(=O)c1ccc(S(=O)(=O)Nc2cc3c(cc2C(C)=O)OCO3)cc1	-5	0	2	-1	nt
CCCCN1C(=O)/C(=C/C=C2\SCCN2C)SC1=S	-120	-2	nt	126*	47*	RORg DNA counter=>40
Cc1ccc(S(=O)(=O)Nc2ccc3c(c2)n(C)c(=O)n3C)cc1	33	-1	1	1	nt
Cc1ccc(S(=O)(=O)N2CCCC(C(=O)NCCN3CCC(Cc4ccccc4)CC3)C2)cc1 (centres undefined)	nt	nt	nt	-7	nt
CCOC(=O)c1sc(NC(=S)NC(=O)c2cccc(OC)c2)nc1C	-25	-2	3	94*	38*	RORg DNA counter=>40
COc1ccc(-c2cc(C(=O)OCC(=O)Nc3cc(C)on3)c3ccccc3n2)cc1OC	-25	-1	6	21*	-4
Cn1c(SCC(=O)c2ccccc2)nnc1-c1ccncc1	-8	0	-1	1	nt
C=CCc1cccc(C2Nc3ccccc3C(=O)N2O)c1O (centres undefined)	-67	0	0	60*	32*	RORg DNA counter=>40
CC(C)(C)C1CCc2c(sc(NC(=O)c3cccs3)c2C(N)=O)C1 (centres undefined)	13	-1	3	6	nt
COc1ccc(Cn2ccc3ccc(-c4ccc5ccn(C(=O)c6ccc(C)cc6)c5c4)cc32)cc1	nt	nt	nt	37*	45*	RORg DNA counter=>40
CC(=O)c1ccc2c3c(cccc13)C(=O)N(CCc1ccccc1)C2=O	-81	-3	5	4	nt
CC(C)OC(=O)CSc1nc(N)c(C#N)c(-c2cccs2)c1C#N	38	2	0	11	nt
O=c1c2ccccc2c(-c2ccccc2)nn1-c1cc(Cl)cc(Cl)c1	3	0	1	31*	0

Screening data (PubChem BioAssay)
